The test system of assay [1] is Rattus norvegicus. Nature of the assay: Antiangiogenic activity in streptozotocin-induced diabetic Wistar rat model assessed as decrease in microvessel density in wound region at 10 mg/L, po administered with superbock stout beer for […] prior to wounding measured on day 7 post-wounding by wound healing assay. The format is functional, organism-based. In outline:
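Beverage given ad libitum, renewed every two days, kept in dark bottles. Vessels counted in three dorsal skin wound sections per animal and normalized to section area; each separate stained endothelial cell or cluster counted as one vessel; n = 4–6.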

Assay [2] relates to Rattus norvegicus. Kind of assay: Antioxidant activity in streptozotocin-induced diabetic Wistar rat model assessed as reduction in hepatic protein carbonylation at 10 mg/L, po administered with superbock stout beer for 5 weeks prior to wounding measured on day 7 post-wounding by Western blotting analysis (reference value: 13.80 +/- 1.12%). The format is functional. Further details: scale not given: the % may be the effect or the level left.

The test system of assay [3] is Rattus norvegicus. Kind of assay: Antioxidant activity in streptozotocin-induced diabetic Wistar rat model assessed as decrease in H2O2 release in kidney at 10 mg/L, po administered with superbock stout beer for 5 weeks prior to wounding measured on day 7 post-wounding by fluorescence assay relative to control. It is filed as functional, organism-based. The essentials:
(§1)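 Fresh kidney or liver cut into 3 mm3 pieces and incubated 90 min at 37 °C in oxygenated, shaken Krebs-HEPES (pH 7.4, 5 mM glucose). H2O2 released measured by Amplex Red fluorescence. Expressed as percent of healthy control; means ± SEM, n = 4–6.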

The subject of assay [4] is Rattus norvegicus. Kind of assay: Antioxidant activity in streptozotocin-induced diabetic Wistar rat model assessed as reduction in protein carbonylation in kidney at 10 mg/L, po administered with superbock stout beer for 5 weeks prior to wounding measured on day 7 post-wounding by Western blotting analysis relative to control. It is filed as functional, organism-based.

The test system of assay [5] is Rattus norvegicus. Kind of assay: Antioxidant activity in streptozotocin-induced diabetic Wistar rat model assessed as reduction in 3-NT protein expression in kidney at 10 mg/L, po administered with superbock stout beer for 5 weeks prior to wounding measured on day 7 post-wounding by Western blotting analysis (reference value: 3.76 +/- 0.57%). The format is functional. Further details: scale not given: the % may be the effect or the level left.

Assay [6] relates to Rattus norvegicus. Nature of the assay: Antioxidant activity in streptozotocin-induced diabetic Wistar rat model assessed as reduction in 3-NT protein expression in liver at 10 mg/L, po administered with superbock stout beer for 5 weeks prior to wounding measured on day 7 post-wounding by Western blotting analysis (reference value: 5.52 +/- 1.64%). Further details: scale not given: the % may be the effect or the level left. It is filed as functional. (In western blotting, separated proteins are transferred to a membrane and probed.)

The test system of assay [7] is Rattus norvegicus. Kind of assay: Antioxidant activity in streptozotocin-induced diabetic Wistar rat model assessed as […] in H2O2 release in liver at 10 mg/L, po administered with superbock stout beer for 5 weeks prior to wounding measured on day 7 post-wounding by fluorescence assay relative to control. It is filed as functional, organism-based. The essentials:
as §1

The subject of assay [8] is Rattus norvegicus. Kind of assay: Antioxidant activity in streptozotocin-induced diabetic Wistar rat model assessed as increase in reduced glutathione level in serum at 10 mg/L, po administered with superbock stout beer for 5 weeks prior to wounding measured on day 7 post-wounding by RP-HPLC analysis. It is filed as functional, organism-based. The essentials:
(§2)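 Plasma reduced and oxidized glutathione separated and quantified by reversed-phase HPLC with a GSH/GSSG kit. Samples came from skin-injured STZ-diabetic rats after five weeks of ad libitum beverage. Expressed as percent of control; n = 4–6.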

Assay [9] has as its system Rattus norvegicus. Nature of the assay: Antioxidant activity in streptozotocin-induced diabetic Wistar rat model assessed as increase in reduced/oxidized glutathione ratio in serum at 10 mg/L, po administered with superbock stout beer for 5 weeks prior to wounding measured on day 7 post-wounding by RP-HPLC analysis. It is filed as functional, organism-based. The essentials:
as §2

The subject of assay [10] is Rattus norvegicus. Nature of the assay: Antiinflammatory activity in streptozotocin-induced diabetic Wistar rat model assessed as reduction in nitric oxide level in serum at 10 mg/L, po administered with superbock stout beer for 5 weeks prior to wounding measured on day 7 post-wounding by Griess method relative to control. It is filed as functional, organism-based. On the technique in general: Nitrite, measured by Griess reagent, commonly stands in for NO production.

Assay [11] concerns Rattus norvegicus. Kind of assay: Antiinflammatory activity in streptozotocin-induced diabetic Wistar rat model assessed as reduction in N-acetylglucosaminidase level in serum at 10 mg/L, po administered with superbock stout beer for 5 weeks prior to wounding measured on day 7 post-wounding relative to control. The format is functional, organism-based.
The subject of assay [12] is Rattus norvegicus. Kind of assay: Antiinflammatory activity in streptozotocin-induced diabetic Wistar rat model assessed as reduction in IL1beta level in serum at 10 mg/L, po administered with superbock stout beer for 5 weeks prior to wounding measured on day 7 post-wounding by ELISA (reference value: 20.94 +/- 2.17 pg/mL). The format is functional. For orientation: An ELISA detects its analyte on a solid surface through an enzyme-linked reagent.

Assay [13] relates to Rattus norvegicus. Nature of the assay: Antiangiogenic activity in streptozotocin-induced diabetic Wistar rat model assessed as reduction in VEGF-A level in plasma at 10 mg/L, po administered with superbock stout beer for 5 weeks prior to wounding measured on day 7 post-wounding by ELISA. The format is functional, organism-based. The essentials:
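STZ-diabetic male Wistar rats (50 mg/kg i.p.; glucose >250 mg/dL) drinking the beverage ad libitum for five weeks, with skin injury. Plasma VEGF-A measured by rat VEGF Quantikine ELISA per kit instructions; means ± SEM, n = 4–6; ANOVA with Bonferroni.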

Activity calls are given as the source filed them. No cut-off for these calls is given here.

Take `COc1cc(O)c(CC=C(C)C)c(O)c1C(=O)/C=C/c1ccc(O)cc1` [XANTHOHUMOL]: the result with Rattus norvegicus [1], in the assay with Rattus norvegicus [3], with Rattus norvegicus [4], in the assay on Rattus norvegicus [7], with Rattus norvegicus [8] and in the assay with Rattus norvegicus [9] was Active. Moreover, the result in the assay on Rattus norvegicus [10], in the assay with Rattus norvegicus [11] and in the assay with Rattus norvegicus [13] was Active. Moreover, the Activity in the assay on Rattus norvegicus [2] was determined as 4.67%; in the assay on Rattus norvegicus [5] it was 1.99%; in the assay with Rattus norvegicus [6], 1.38%; in the assay on Rattus norvegicus [12], 13.36 pg/mL.
